These results are taken from PubChem BioAssay.

The nature of assay [1]: reducers of endogenous Her2 protein level, primary screen, SKBR3 breast tumor cells, AlphaScreen, ATP viability (AID 461).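 As to Her2 level: lower value means less Her2 protein in the cells.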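 As to viability: percent of carrier control wells set as 100% viability.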 The note with it: 18-24 h, measured here: SKBR3 viability, ATP luminescence, at 10 µM. On the technique in general: In Alpha technology, singlet oxygen from a donor bead excites a nearby acceptor bead.
Assay [2] has as its target Receptor tyrosine-protein kinase erbB-2 (Homo sapiens) (UniProt P04626). Described as above. The note with it: 18-24 h, at 10 µM, stronger effect = lower value.
A short description of assay [3]: SK-BR-3 cell growth inhibitors, pilot screen, 24 h, human (AID 572;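 active = viability at or below 10% of carrier control in both of two separate runs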;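 also: compound exposure lasted between 18 and 24 h rather than exactly 24 h; 100% = carrier-treated control wells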). The settings on record: SK-BR-3 viability, CellTiter-Glo luminescence, at 10 µM, stronger effect = lower value.
The nature of assay [4]: HUVEC growth inhibition – cell-based, human, primary screen (AID 575;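 active = viability at or below 30% in both replicate assays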;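 also: 100% = median of untreated cell wells with 0.1% DMSO on each plate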). The settings on record: HUVEC proliferation, CellTiter-Glo luminescence, 72 h; at 10 µM; stronger effect = lower value. The procedure, abridged:
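System: primary human umbilical vein endothelial cells; Quantity: 1250 endothelial cells in each well; Buffer or medium: supplemented EBM, 2% fetal bovine serum; Doses: one dose, 10 µM final, 0.1% DMSO; Incubation: 72 h compound incubation; Technique: ATP-based CellTiter-Glo luminescent read; Evaluation: percent of median DMSO-control luminescence; Controls: vehicle and MePR control wells.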
In general terms: ATP-based viability assays read luminescence as a measure of living cells.

The nature of assay [5]: growth inhibitors of H69AR lung tumor, primary screen, human, duplicate replicates (AID 580;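 active = viability at or under a set limit in both replicates, limit being median viability minus 3 SD, cut at about 48% in these data, passing the limit was not always enough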;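 also: 100% = mean luminescence of untreated wells and 0% = no signal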). The settings on record: H69AR lung tumor cells viability, ATP luminescence, 72 h; at 10 µM; stronger effect = lower value.
Assay [6] in a line: reversal of MRP1-mediated doxorubicin resistance, pilot screen, H69AR cells, doxorubicin co-treatment (AID 601;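 active = viability loss from added drug above about 55%, and viability with drug at most 40%, in both replicates, limit read from the data, passing the limit was not always enough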). The settings on record: CellTiter-Glo, 72 h, at 10 µM; for differential viability (reversal): stronger effect = higher value.
Assay [7] is described as follows: 384-well plate pilot, post-Golgi transport modulator project, inhibition of yeast transport mutant growth (AID 636; in the data active = inhibition above about 31%). The settings on record: absorbance 615 nm, about 18 h, stronger effect = higher value.
Assay [8] can be described thus: growth suppression of yeast trafficking mutant, preliminary HTS, modulators of trafficking downstream of Golgi apparatus project, 1536-format plate, OD 615 nm (AID 637; in the data active = inhibition above about 30%). The settings on record: yeast transport mutant growth, absorbance 615 nm, 18 h; stronger effect = higher value.
[9] abbreviates: H69AR cells + 2 uM doxorubicin, measured here: viability with 2 uM doxorubicin, stronger effect = lower value.
Setting [10] is: H69AR cells, compound alone cytotoxicity.

Each structure is given as a SMILES string. Calls of active or inactive are those of the source.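 The calls were made as follows, unless noted: active = Her2 level under about 52% in both replicate screens, with viability over 70% of control (limit read from the data); inconclusive = Her2 under the limit in one screen only, or viability under 70%; inactive = Her2 level above the set limit.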

Sequence of Receptor tyrosine-protein kinase erbB-2 (Homo sapiens) (P04626 whole entry, looked up): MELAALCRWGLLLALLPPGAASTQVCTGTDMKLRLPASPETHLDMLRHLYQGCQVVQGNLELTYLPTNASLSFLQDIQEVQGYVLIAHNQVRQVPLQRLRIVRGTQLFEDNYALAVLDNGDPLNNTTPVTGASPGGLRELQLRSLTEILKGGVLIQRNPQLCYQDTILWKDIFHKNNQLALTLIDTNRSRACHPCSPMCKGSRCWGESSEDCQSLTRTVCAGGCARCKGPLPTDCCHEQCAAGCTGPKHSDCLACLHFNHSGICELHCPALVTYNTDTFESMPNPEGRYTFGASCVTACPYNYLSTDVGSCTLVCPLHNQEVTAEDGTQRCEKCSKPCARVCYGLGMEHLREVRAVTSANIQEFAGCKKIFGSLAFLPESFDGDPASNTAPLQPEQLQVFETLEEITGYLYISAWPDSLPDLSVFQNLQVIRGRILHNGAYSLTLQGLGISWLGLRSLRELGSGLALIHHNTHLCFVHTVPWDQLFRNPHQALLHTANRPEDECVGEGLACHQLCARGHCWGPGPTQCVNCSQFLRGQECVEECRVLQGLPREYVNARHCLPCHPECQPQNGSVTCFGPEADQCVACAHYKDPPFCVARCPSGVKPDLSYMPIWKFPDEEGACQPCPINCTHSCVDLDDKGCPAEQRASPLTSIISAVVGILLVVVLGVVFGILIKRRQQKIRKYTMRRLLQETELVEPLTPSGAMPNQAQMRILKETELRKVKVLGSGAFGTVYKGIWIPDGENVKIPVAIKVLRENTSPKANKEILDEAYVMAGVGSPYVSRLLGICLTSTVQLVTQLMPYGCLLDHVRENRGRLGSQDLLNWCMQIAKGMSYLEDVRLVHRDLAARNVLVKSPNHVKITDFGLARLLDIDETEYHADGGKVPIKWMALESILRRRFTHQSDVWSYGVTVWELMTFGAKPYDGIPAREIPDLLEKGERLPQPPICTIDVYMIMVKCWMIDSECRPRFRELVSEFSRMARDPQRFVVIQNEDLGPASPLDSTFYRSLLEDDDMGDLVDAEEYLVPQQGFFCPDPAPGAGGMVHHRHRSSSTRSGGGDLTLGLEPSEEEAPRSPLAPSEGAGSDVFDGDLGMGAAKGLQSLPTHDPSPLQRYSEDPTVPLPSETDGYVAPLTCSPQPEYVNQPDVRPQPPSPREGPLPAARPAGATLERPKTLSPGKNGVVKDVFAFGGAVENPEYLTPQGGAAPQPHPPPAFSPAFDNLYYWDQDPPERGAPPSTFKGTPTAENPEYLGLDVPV

As a reminder, the viability is a read-out of living cells in per cent, often relative to untreated cells. A word on the inhibition: it is the change of the read-out against control, counted positive when it falls. As for `Cc1ccc(-c2nn(-c3ccccc3)cc2CN(Cc2ccccc2)C(=O)CCC(=O)O)o1`, the viability is 100% in assay [1]; 100% (inactive) in assay [3]; 86.5% (inactive) in assay [4]; 85.7% (inactive) in assay [5]; 76.7% in assay [6] (setting [9]); 85.7% in assay [6] (setting [10]). Also, the Her2 level in assay [2] was 94% (inactive). Also, the differential viability (reversal) in assay [6] (H69AR cells + 2 uM doxorubicin) is 8.97% (inactive). The inhibition in assay [7] was -5.07% (inactive); in assay [8] it was 3.02% (inactive).

Regarding `CN(C)/C=C(\C#N)c1nc2ccccc2[nH]1`, the viability in assay [1] was 85%; in assay [3], 85% (inactive); in assay [4] it was 97.6% (inactive); in assay [5], 98% (inactive); in assay [6] (setting [9]) it was 77%; in assay [6] (setting [10]), 98%. For the same compound, the Her2 level in assay [2] is 90% (inactive). For the same compound, in assay [6] (H69AR cells + 2 uM doxorubicin), the differential viability (reversal) was 20.9% (inactive). In addition, the inhibition in assay [7] is 2.37% (inactive); in assay [8], -8.36% (inactive).

With `NC(=O)c1ccccc1NC(=O)CCCN1C(=O)CCC1=O`, the viability in assay [1] is 101%; in assay [3], 101% (inactive); in assay [4], 92.9% (inactive); in assay [5], 95.6% (inactive); in assay [6] (setting [9]), 85%; in assay [6] (setting [10]), 95.6%. For the same compound, in assay [2], the Her2 level was 83.5% (inactive). Also, the differential viability (reversal) in assay [6] (H69AR cells + 2 uM doxorubicin) was 10.6% (inactive). In addition, the values for the inhibition in assay [7] and in assay [8] were -6.89% (inactive) and -1.9% (inactive), respectively.

In the case of `O=C(CCCC(=O)N(CC(=O)NC1CCCCC1)Cc1ccc2c(c1)OCO2)Nc1ccccn1`, the viability is 102% in assay [1]; 102% (inactive) in assay [3]; 101% (inactive) in assay [4]; 92.3% (inactive) in assay [5]; 81.9% in assay [6] (setting [9]); 92.3% in assay [6] (setting [10]). Further, in assay [2], the Her2 level is 97.5% (inactive). Besides, the differential viability (reversal) in assay [6] (H69AR cells + 2 uM doxorubicin) is 10.4% (inactive). Moreover, the values for the inhibition in assay [7] and in assay [8] were -6.18% (inactive) and 0.32% (inactive), respectively.

Take `C=CCOc1nc(N(C)C)nc(N(C)C)n1`: the viability in assay [1] is 92.5%; in assay [3], 92.5% (inactive); in assay [4] it was 93.9% (inactive); in assay [5] it was 98.2% (inactive); in assay [6] (setting [9]) it was 88.8%; in assay [6] (setting [10]), 98.2%. Further, the Her2 level in assay [2] was 87% (inactive). The differential viability (reversal) in assay [6] (H69AR cells + 2 uM doxorubicin) is 9.33% (inactive). Further, the inhibition in assay [7] was -4.67% (inactive); in assay [8], 1.31% (inactive).

Take `COc1cccc(OC)c1C(=O)N1CCN(S(=O)(=O)c2ccccc2)CC1`: the viability is 79.5% in assay [1]; 79.5% (inactive) in assay [3]; 82.9% (inactive) in assay [4]; 97.2% (inactive) in assay [5]; 82.1% in assay [6] (setting [9]); 97.2% in assay [6] (setting [10]). The Her2 level in assay [2] is 82.5% (inactive). The differential viability (reversal) in assay [6] (H69AR cells + 2 uM doxorubicin) was 15.2% (inactive). Besides, the inhibition is -3.42% (inactive) in assay [7] and -2% (inactive) in assay [8].

On to `CCOC(=O)N1CCC(NC(=O)CS(=O)(=O)Cc2nc(-c3ccccc3C)oc2C)CC1`, for which the viability in assay [1] was 105%; in assay [3], 105% (inactive); in assay [4], 114% (inactive); in assay [5] it was 95.7% (inactive); in assay [6] (setting [9]), 100%; in assay [6] (setting [10]), 95.7%. The Her2 level in assay [2] was 95% (inactive). Further, in assay [6] (H69AR cells + 2 uM doxorubicin), the differential viability (reversal) is -4.35% (inactive). Moreover, the results for the inhibition in assay [7] and in assay [8] were -3.73% (inactive) and 0.66% (inactive), respectively.

In the case of `CCOC(=O)c1[nH]c(C)c(C(=O)N2CCN(C(=O)c3ccco3)CC2)c1C`, the viability in assay [1] was 88.5%; in assay [3], 88.5% (inactive); in assay [4], 98.4% (inactive); in assay [5] it was 97.8% (inactive); in assay [6] (setting [9]), 95.6%; in assay [6] (setting [10]) it was 97.8%. Moreover, in assay [2], the Her2 level is 95.5% (inactive). Further, the differential viability (reversal) in assay [6] (H69AR cells + 2 uM doxorubicin) was 2.2% (inactive). The inhibition is -11.6% (inactive) in assay [7] and -0.48% (inactive) in assay [8].

Regarding `COc1ccc(/C=N/n2c(=O)[nH]c3c([nH]c4ccc(C)cc43)c2=O)cc1CN1CCOCC1`, the viability is 112% in assay [1]; 112% (inactive) in assay [3]; 95.6% (inactive) in assay [4]; 84.6% (inactive) in assay [5]; 83.7% in assay [6] (setting [9]); 84.6% in assay [6] (setting [10]). Besides, the Her2 level in assay [2] is 100% (inactive). In addition, the differential viability (reversal) in assay [6] (H69AR cells + 2 uM doxorubicin) was 0.925% (inactive). The inhibition in assay [7] was -1.71% (inactive); in assay [8], 12% (inactive).

In the case of `Nc1sccc1C(=O)c1ccccc1`, the viability in assay [1] is 85.5%; in assay [3], 85.5% (inactive); in assay [4] it was 82.6% (inactive); in assay [5], 88.5% (inactive); in assay [6] (setting [9]), 91.2%; in assay [6] (setting [10]) it was 88.5%. In assay [2], the Her2 level is 118% (inactive). In assay [6] (H69AR cells + 2 uM doxorubicin), the differential viability (reversal) was -2.76% (inactive). Besides, the inhibition in assay [7] was -1.87% (inactive); in assay [8], -0.16% (inactive).

On to `COc1cc(=O)[nH]c(SCc2c(F)c(F)c(F)c(F)c2F)n1`, for which the viability in assay [1] was 95%; in assay [3] it was 95% (inactive); in assay [4] it was 94% (inactive); in assay [5] it was 91.5% (inactive); in assay [6] (setting [9]) it was 93.2%; in assay [6] (setting [10]) it was 91.5%. Besides, the Her2 level in assay [2] is 95.5% (inactive). In addition, in assay [6] (H69AR cells + 2 uM doxorubicin), the differential viability (reversal) is -1.69% (inactive). Besides, the results for the inhibition in assay [7] and in assay [8] were -5.6% (inactive) and -10% (inactive), respectively.

For the compound `CCCOc1ccc(N2C(=O)C3ON(c4ccccc4)C(c4ccc(O)c(OC)c4)C3C2=O)cc1` (stereo not given), the viability in assay [1] was 106%; in assay [3] it was 106% (inactive); in assay [4], 71.6% (inactive); in assay [5], 93.8% (inactive); in assay [6] (setting [9]) it was 83.3%; in assay [6] (setting [10]) it was 93.8%. Moreover, in assay [2], the Her2 level was 100% (inactive). For the same compound, in assay [6] (H69AR cells + 2 uM doxorubicin), the differential viability (reversal) is 10.6% (inactive). In addition, the inhibition in assay [7] was -3.03% (inactive); in assay [8] it was 3.55% (inactive).

On to `CCN(CC)CCN1C(=O)C(=O)/C(=C(/O)c2c(C)[nH]c(C(=O)OC)c2C)C1c1ccccc1OC` (stereo not given), for which the viability was 104% in assay [1]; 104% (inactive) in assay [3]; 84.6% (inactive) in assay [4]; 68.3% (inactive) in assay [5]; 89.5% in assay [6] (setting [9]); 68.3% in assay [6] (setting [10]). The Her2 level in assay [2] is 117% (inactive). In addition, the differential viability (reversal) in assay [6] (H69AR cells + 2 uM doxorubicin) is -21.3% (inactive). The inhibition is -0.26% (inactive) in assay [7] and -4.5% (inactive) in assay [8].

For `COCCN(C(=O)c1csnn1)C(C(=O)NC(C)(C)C)c1cccc(OC)c1` (stereo not given), the viability in assay [1] is 89.5%; in assay [3], 89.5% (inactive); in assay [4], 120% (inactive); in assay [5], 97.9% (inactive); in assay [6] (setting [9]), 96.9%; in assay [6] (setting [10]), 97.9%. For the same compound, in assay [2], the Her2 level is 91% (inactive). The differential viability (reversal) in assay [6] (H69AR cells + 2 uM doxorubicin) is 0.985% (inactive). The inhibition in assay [7] was -4.4% (inactive); in assay [8] it was 0% (inactive).

Turning to `c1ccc2ncc(-n3cnnn3)cc2c1`, the viability is 99.5% in assay [1]; 99.5% (inactive) in assay [3]; 83.2% (inactive) in assay [4]; 94% (inactive) in assay [5]; 87.9% in assay [6] (setting [9]); 94% in assay [6] (setting [10]). The Her2 level in assay [2] is 105% (inactive). The differential viability (reversal) in assay [6] (H69AR cells + 2 uM doxorubicin) was 6.05% (inactive). The inhibition in assay [7] was -3.24% (inactive); in assay [8] it was 5.74% (inactive).

Regarding `CCOC(=O)C(CCc1nnc(N)s1)C(=O)OCC`, the viability in assay [1] is 87.5%; in assay [3] it was 87.5% (inactive); in assay [4], 110% (inactive); in assay [5] it was 108% (inactive); in assay [6] (setting [9]) it was 95.2%; in assay [6] (setting [10]), 108%. Besides, the Her2 level in assay [2] is 89% (inactive). Further, the differential viability (reversal) in assay [6] (H69AR cells + 2 uM doxorubicin) was 12.8% (inactive). Besides, the inhibition was -4.53% (inactive) in assay [7] and -0.48% (inactive) in assay [8].
